Results collected from several papers.
Lines come from different studies, so protocols differ.
Observed: parasite growth

Compound | organism | technique | time | setting | IC50
C=C1CC[C@@H]2C(C)(C)CCC[C@@]2(C)[C@@H]1CC/C(C)=C/C(=O)OC | Leishmania amazonensis |  | 72 h | promastigote | 6 µg/mL
COc1ccc([S+]([O-])c2ccc(C)cc2)c(OC)c1OC (stereo not drawn) | Leishmania braziliensis | MTT | 24 h | promastigote | 67.2 µM
C=C1CC[C@@H]2[C@](C)(CCC[C@@]2(C)C(=O)O)[C@H]1CCc1ccoc1 | Leishmania amazonensis |  | 72 h | promastigote | 35 µg/mL
CC(C)(C)CC(C)(C)Nc1c(-c2cccs2)nc2ncccn12 | Leishmania amazonensis | MTT | 72 h | promastigote | > 100 µM
C[C@@H]1[C@H](O)[C@@H](C)/C=C/C=C/C=C/C=C/C=C/C=C/C=C/[C@H](O[C@@H]2O[C@H](C)[C@@H](O)[C@H](N)[C@@H]2O)C[C@@H]2O[C@](O)(C[C@@H](O)C[C@@H](O)[C@H](O)CC[C@@H](O)C[C@@H](O)CC(=O)O[C@H]1C)C[C@H](O)[C@H]2C(=O)O | Leishmania braziliensis | MTT | 24 h | promastigote | 22 µM
N=C(N)c1ccc(OCCCCCOc2ccc(C(=N)N)cc2)cc1 | Leishmania amazonensis | imaging | 48 h | intracellular, amastigote | 3.4 µM
CC(C)(C)CC(C)(C)Nc1c(-c2cccc([N+](=O)[O-])c2)nc2ncccn12 | Leishmania amazonensis | MTT | 72 h | promastigote | > 100 µM
C=C1CC[C@@H]2[C@](C)(CCC[C@@]2(C)C(=O)O)[C@H]1CC[C@H](C)CC(=O)O | Leishmania amazonensis |  | 72 h | promastigote | 70 µg/mL
CCCCCCCCCCCCCCCCOP(=O)([O-])OCC[N+](C)(C)C | Leishmania amazonensis | MTT | 72 h | promastigote | 15.1 µM
Oc1ccc(/C=C/c2cc(O)cc(O)c2)cc1 | Leishmania amazonensis | imaging | 48 h | intracellular, amastigote | 14 µM
CC(C)(C)CC(C)(C)Nc1c(-c2ccc(-c3ccccc3)cc2)nc2ncccn12 | Leishmania amazonensis | MTT | 72 h | promastigote | 31.1 µM
COc1ccc(Sc2ccccc2)c(OC)c1OC | Leishmania braziliensis | MTT | 24 h | promastigote | 14.3 µM
